Results reported in ChEMBL document CHEMBL4513216, “Probing the Open Global Health Chemical Diversity Library for Multistage-Active Starting Points for Next-Generation Antimalarials” (ACS Infect Dis, 2020).

Experiment: Toxicity liver stage against HepG2, at 10uM
Format: cell-based
Set-up: test concentration 10 uM, cell line HepG2-A16-CD81EGFP
Settings: human, HepG2-A16-CD81EGFP cells; read-out: INHIBITION
Summary of the method: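 Uninfected HepG2-A16-CD81EGFP cells, 3 × 10^3 per well, 1536-well, plated on prespotted compound at 10 μM final, parasite-free screening media added to match infected plates; puromycin 10 μM positive, DMSO 0.5% negative; run in parallel with 48 h PbLuc assay at 37 °C, 5% CO2; viability by CellTiter-Glo luminescence, normalized to controls.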

SMILES | cytotoxicity at 10 µM [%]
Cc1cccc(-c2noc([C@@H]3C[C@@H](O)CN3CC3CCCCC3)n2)c1 | 6.41
CC(C)c1ccc(-n2ncc(C(=O)N(C)C3CCN(C)CC3)c2N)cc1 | -6.57
COCCn1/c(=N\C(=O)CN(C)S(C)(=O)=O)sc2cc(C)ccc21 | -11.7
CCS(=O)(=O)NCCNc1cc(-n2cccc2)ncn1 | -3.5
O=C(Cc1ccc(Br)cc1)N1CC(S(=O)(=O)C2CCCCC2)C1 | -1.13
CCN1C(=O)C[C@@H]2[C@@H]1CCN2S(=O)(=O)c1cccc(C)c1 | 1.29
CNC(=O)CN1C(=O)CCC12CCCN(Cc1ccccc1F)C2 (configuration not stated) | 4.76
Cc1cccc(CN2CC3C[C@]3(NC(=O)c3ccco3)C2)n1 (some centres not stated) | -142
Cc1ncnc2c1CCN(C(=O)c1cnccn1)CC2 | -5.19
Cc1ccc(CC(=O)N2CCn3cc(Cn4cncn4)nc3C2)cc1 | -138
COC(=O)C(C)NC(=O)CSCc1nc(O)c2cc(C(C)C)sc2n1 (configuration not stated) | 10.2
O=C(c1cn(-c2ccccc2Cl)nn1)N1CCSCC1 | 8.24
COCc1ncn2c1CN(C(=O)C1CC=CC1)CC2 | -5.09
Cn1cc(-c2cnc(N3CCOCC3)nc2)cc1C(=O)O | -14.6
COc1ccccc1N1CCN(C(=O)Cn2nc(C)c(Cl)c2C)CC1 | 0.808
CCCc1nc(Nc2cccc(C(N)=O)c2)c2c(n1)c(C)nn2CC | 3.31
COc1cccc(Cn2cc(N3C(=O)CCC3=O)cn2)c1 | -2.75
CC1(Cc2ccc(Cl)cc2)Cc2cc(CCC(=O)O)ccc2O1 (configuration not stated) | 2.79
Cc1nn(C)c(C)c1-c1cnc(C2CCCN(C)C2)cn1 (configuration not stated) | -8.8
O=C(Cc1ccon1)N1CCc2cc(Br)sc2C1 | 1.69
O=C(NC1CC1)N(CCc1ccccc1)C1CCOC1 (configuration not stated) | -1.41
CCc1nc(CSCc2csc(CS(C)(=O)=O)n2)cs1 | -6.79
Cc1cccc(-c2ccc(C(=O)N3CCSCC3)c(=O)[nH]2)c1 | 6.99

SMILES | cytotoxicity at 10 µM [%]
Cn1cc(CNC2CCCOc3c2ccc2ccccc32)cn1 (configuration not stated) | 5.7
OC1(CNc2ccc(Br)cn2)CCC1 | 6.59
CC1CCCCN1C(=O)COc1nc(C(C)(C)C)no1 (configuration not stated) | -3.22
CN1CCOC(CNCC(=O)NCCc2ccc3c(c2)OCCO3)C1 (configuration not stated) | -10.2
CC(C)CCN(c1cn[nH]c1)S(=O)(=O)c1cccc(C#N)c1 | 7.95
CC(C)c1noc(C(C)N2CCN(CCc3ccncc3)CC2)n1 (configuration not stated) | 2.16
CC(CNC(=O)c1cccnc1)Oc1ccc(F)cc1 (configuration not stated) | -6.98
CC(c1ccc(S(C)(=O)=O)cc1)N(C)C(=O)c1ccccc1I (configuration not stated) | 11.1
CNS(=O)(=O)Cc1ccc(CNc2ccc(C#N)cn2)cc1 | -6.87
O=C(c1cc(C2CC2)[nH]n1)N1CCCN(c2nccs2)CC1 | 6.37
Fc1cc(CN2CCOC3(CCOCC3)C2)ccc1Cl | -4.57
Cc1ccc(C(=O)NCc2ccccc2S(=O)(=O)N(C)CCO)cc1F | -3.04
O=C(NCC(O)COc1ccc(F)cc1)C1(c2ccc(F)cc2)CC1 (configuration not stated) | 2.71
Cc1nc(C)n(CC2CCCN(CCCS(=O)(=O)N(C)C)C2)n1 (configuration not stated) | -3.15
CN(C)C(=O)Cn1cc(C(=O)NCCc2ccc(Cl)cc2Cl)nn1 | -2.35
COc1ccnc(NC(=O)c2cscc2C)c1 | -16
Cc1ccc(C(=O)NC(CN2CCCC2)c2ccccc2)c(=O)[nH]1 (configuration not stated) | -2.32
O=C(Cn1cc(C2CC2)nn1)NC(c1ccc(Cl)cc1)C1CC1 (configuration not stated) | 2.16
O=C(CN1CCS(=O)(=O)CC1)NCc1ccccc1F | 6.32
CCc1nsc(N2CCN(C(=O)c3ccnc(N(C)C)c3)CC2)n1 | -2.48
Cc1ccc(C)c(OCC(O)Cn2ncc3cnn(C)c(=O)c32)c1 (configuration not stated) | 4.45
CC(C)(NC(=O)c1ccc(-c2ccccc2F)s1)C(N)=O | 12.7
CCc1cccc(OCC(=O)NC(C)c2nnc3n2CCC3)c1 (configuration not stated) | -3.78

SMILES | cytotoxicity at 10 µM [%]
Cc1cccc(C)c1OCC(=O)NC(C)c1nnc2n1CCC2 (configuration not stated) | -3.09
Cc1ccc(S(C)(=O)=O)cc1C(=O)NS(=O)(=O)c1cccs1 | 0.532
CC(C)Cc1nc(CSCC(=O)N2CCC(C)CC2)no1 | 2.25
Cc1cc(NCc2csc(-c3ccco3)n2)ccc1C(N)=O | 20.3
CCS(=O)(=O)c1ccc(NCc2csc(C(C)C)n2)cc1 | 8.73
CNC(=O)C(C)CN(C)C(=O)Nc1ccc(Cl)cc1-n1cccc1 (configuration not stated) | 16.9
CCCN1CCCCC1C(=O)Nc1ccc(-c2nnc[nH]2)cc1 (configuration not stated) | 4.64
Cc1ccc(CNC(=O)N(Cc2ccccc2F)C2CC2)cn1 | 0.0194
CC(=O)Nc1cc(C(=O)N2CCOCC2c2ccc(C)o2)ccc1F (configuration not stated) | -3.08
CCOCCOC(C)C(=O)NCc1cn2cc(Br)ccc2n1 (configuration not stated) | -6.83
CN(CCc1ccccn1)C(=O)C(c1cccnc1)N1CCOCC1 (configuration not stated) | 2.03
COc1ccc(-n2cc(CCO)cn2)cc1C(N)=O | 5.97
CCC[C@H]1CN(S(=O)(=O)c2c(C)noc2C)C[C@@H]1N | -0.288
Cc1ccccc1C1(O)CCN(C(=O)CCc2cn3ccccc3n2)C1 (configuration not stated) | -3.18
CC(NC(=O)c1cc2n(n1)CCCN(C)C2)c1cn2ccsc2n1 (configuration not stated) | -2.51
CCOc1ccccc1-n1c(C2CCC2)n[nH]c1=O | 4.18
CS(=O)(=O)NCC1(O)CCCN(C(=O)CCn2cc(Cl)cn2)CC1 (configuration not stated) | -144
N[C@H]1CN(S(=O)(=O)Cc2ccccc2)C[C@@H]1C1CC1 | -133
OC1(CNCCc2nc(Cc3ccccc3)no2)CNCCOC1 (configuration not stated) | 4.43
CCN(CC)CCC(=O)NCc1cc2n(n1)CCN(C(=O)N(C)C)C2 | -6.72
O=C(c1cn(-c2ccccc2)nn1)N1CCOCC(O)C1 (configuration not stated) | 2.35
O=c1cc(N2CCc3ccccc3C2)cnn1CCC1CCOC1 (configuration not stated) | -1.19
CO[C@H]1CN(Cc2cc(Cn3cncn3)c(C)cc2C)CC[C@H]1N | -7.29

SMILES | cytotoxicity at 10 µM [%]
Cc1ccc(NC2CCCN(CCc3ccccc3)C2)nn1 (configuration not stated) | 11.7
Cc1nc(O)cc(CN2C[C@H](NS(=O)(=O)N(C)C)[C@@H](C3CC3)C2)n1 | -5.01
Cc1ccc(C(CNC(=O)c2cc(CC(C)C)nn2C)N(C)C)cc1 (configuration not stated) | -3.34
C=C(C)COc1cccc(C(=O)N(CC)Cc2nc(COC)no2)c1 | -18
Cc1cc(CNc2ccc(-c3nc(C4CC4)no3)cn2)no1 | 2.55
Cc1nn(C)c(C)c1CCC(=O)N1CC(c2cccnc2)C1 | -4.84
CCC(C)N(CC)C(=O)c1ccc2[nH]nnc2c1 (configuration not stated) | 10.5
Cc1cc(C(=O)N2CC[C@H](N3CCN(C)CC3)[C@H](CCCO)C2)n(C)n1 | -12.4
CNc1nc(C(=O)NCc2cccnc2N(C)C)cs1 | -7.57
COc1cccc(OC2CN(C(=O)c3ccoc3C)C2)c1 | 9.21
COCCCN(C)c1nc(-c2ccncc2)nc2c1CCN(C(C)=O)C2 | -1.16
OC1(CNCc2csc(-c3ncccn3)n2)CCCNC1 (configuration not stated) | -10.7
Cc1noc(C(C)C)c1C(=O)NCc1ccc2c(c1)OCCO2 | 3.24
CCn1c(C(=O)N2CCCN(CC(N)=O)CC2)cc2ccccc21 | -4.77
CCc1nnc(CN2CCCC2Cn2cc(C)cn2)o1 (configuration not stated) | -6.64
O=C(NCC1CCCOC1)c1ccc(-c2ccccc2)[nH]c1=O (configuration not stated) | -12.2
Cc1nn(C)c(Cl)c1C1CCCN1C(=O)c1ccoc1C (configuration not stated) | -8.18
Cc1nc(CN2CCN(C(=O)NC(C)Cn3ccnc3)CC2)cs1 (configuration not stated) | -5.28
Cc1ccc(-c2nc(CNC(C)Cn3cccn3)cs2)o1 (configuration not stated) | -7.82
Cc1ccc(C(=O)NCc2ccnc(N(C)C)c2)c(C)c1 | -11.1
CC(C)(C)c1nc(CN2CCOC(Cn3cccn3)C2)no1 (configuration not stated) | -18.5
COCCC(C)NC(=O)c1cc(Br)c2c(c1)OCCO2 (configuration not stated) | -13.4
CNC(=O)N1CCC(NC(=O)c2cnn(C)c2)CC1 | -1.35

SMILES | cytotoxicity at 10 µM [%]
Cc1ccc(NC(=O)N(C)Cc2cnn(C)c2)c(C)c1 | -10.7
CC(NC(=O)COCC(F)(F)F)c1nnc2n1CCCCC2 (configuration not stated) | -12.3
CCN(Cc1cccc2c1OCO2)C(=O)NCc1ccccn1 | 1.48
CCCc1nc(CN2CCN(C(C)c3nc(C4CC4)no3)CC2)no1 (configuration not stated) | -8.14
Cc1nc(CN2CCCN(C(=O)c3sccc3C#N)CC2)cs1 | -7.98
Cc1nc(CN(C)CC2CCCN2c2cccnn2)oc1C (configuration not stated) | -4.25
CCS(=O)(=O)c1ccccc1N1CCC(NC(=O)NC2CCCC2)CC1 | -16
CC(C)N1CC(C(=O)NCc2ccnc(-n3cccn3)c2)CC1=O (configuration not stated) | -2.5
CCOC(=O)CSc1nnc(C(N)CC(C)C)o1 (configuration not stated) | -8.32
CC(NCc1ccc(C(N)=O)cc1)c1ccc(Cl)c(Cl)c1 (configuration not stated) | 8.8
Cc1cccc(-c2c[nH]c(C3CCCN3)n2)c1 (configuration not stated) | -11.4
CCS(=O)(=O)N1CCOC2(CCCN(Cc3ccccn3)C2)C1 (configuration not stated) | 5.86
Cc1nc(CN2Cc3nccn3CC(CN3CCCC3)C2)cs1 (configuration not stated) | 2.43
O=C(O)c1cc2c(nc1-c1ccncc1)CCN(C1CCOC1)CC2 (configuration not stated) | 9.34
O=C(CC1CC1)N[C@@H]1CN(c2ncccn2)C[C@@H]2CCCO[C@@H]21 | 9.87
CN1CCN(C(=O)NC2CCCC2)Cc2cccnc21 | -0.123
O=C([C@@H]1C[C@@H]2CCN(C3CCOCC3)C[C@H]2O1)N1CCOCC1 | 0.763
CCn1ncc2c1CN(C(=O)Cc1cccs1)CC2COC (configuration not stated) | 4.7
O=c1occ(CN2CCCCCC2)c(O)c1CN1CCOCC1 | -8.2
Cc1ccc(NC(=O)N2C[C@@H]3CC[C@H]2CN(Cc2cscn2)C3)cc1 | -7.47
